ChEMBL document CHEMBL2069278, “Novel substituted benzothiophene and thienothiophene carboxanilides and quinolones: synthesis, photochemical synthesis, DNA-binding properties, antitumor evaluation and 3D-derived QSAR analysis” (J Med Chem, 2012)
Activity calls are given as the source filed them. The rule behind the calls is not given here.

Key:
Nucleic Acid [1] = assay: Binding affinity to calf thymus DNA assessed as change in melting temperature at drug/base pair ratio of 0.025 by UV-visible spectrophotometric analysis; type: nucleic-acid assay; conditions: Bos taurus
Procedure, shortened: (§1)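 Melting: 20 μM CT-DNA or poly(dAdT)2 alone or with compound (drug/base pair ratio 0.01−0.5) in BPE buffer (6 mM Na2HPO4, 2 mM NaH2PO4, 1 mM EDTA, pH 7.1); A260 read each minute from 20 to 100 °C at 1 °C/min; Tm from midpoint of hyperchromic transition (first-derivative plots); ΔTm = Tm[drug+DNA] − Tm[DNA alone].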

MOLT-4 = assay: Cytotoxicity against human MOLT4 cells after 72 hrs by MTT assay; type: functional, cell-based; conditions: MOLT-4, 72 h
Procedure, shortened: (§2)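 Cells seeded on day 0 at 1 × 10^4 to 3 × 10^4 cells/mL (adherent lines in DMEM, MOLT-4 in suspension in RPMI, 10% FBS, 37 °C, 5% CO2); 10-fold dilutions 10−8–10−4 M for 72 h; MTT, OD 570 nm; percentage growth versus time-zero and control; IC50 by linear regression; quadruplicate, at least two experiments.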

HCT-116 [2] = assay: Cytotoxicity against human HCT116 cells after 72 hrs by MTT assay; type: functional, cell-based; conditions: HCT-116, 72 h; procedure, shortened: as §2
SW-620 = assay: Cytotoxicity against human SW620 cells after 72 hrs by MTT assay; type: functional, cell-based; conditions: SW-620, 72 h; procedure, shortened: as §2
MCF7 = assay: Cytotoxicity against human MCF7 cells after 72 hrs by MTT assay; type: functional, cell-based; conditions: MCF7, 72 h; procedure, shortened: as §2
NCI-H460 = assay: Cytotoxicity against human H460 cells after 72 hrs by MTT assay; type: functional, cell-based; conditions: NCI-H460, 72 h; procedure, shortened: as §2
Nucleic Acid [3] = assay: Binding affinity to calf thymus DNA assessed as change in melting temperature at drug/base pair ratio of 0.01 by UV-visible spectrophotometric analysis; type: nucleic-acid assay; conditions: Bos taurus; procedure, shortened: as §1
Nucleic Acid [4] = assay: Binding affinity to calf thymus DNA assessed as DNA intercalation at 50 uM by circular dichroism spectra analysis; type: nucleic-acid assay; conditions: Bos taurus
Procedure, shortened: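 CD: 50 μM compound with 200 μM CT-DNA in BPE buffer, alone or plus 10 or 100 mM NaCl; spectra 480–230 nm, 10 mm quartz cell, 20 °C; compound without DNA as control for intrinsic CD.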

[5] = target: T1, DNA topoisomerase 1 (Homo sapiens) (UniProt P11387); assay: Inhibition of human topoisomerase 1-mediated supercoiled pUC19 plasmid DNA relaxation at 10 uM incubated for 45 mins followed by enzyme addition measured after 30 mins by agarose gel electrophoresis
T1 sequence (whole entry): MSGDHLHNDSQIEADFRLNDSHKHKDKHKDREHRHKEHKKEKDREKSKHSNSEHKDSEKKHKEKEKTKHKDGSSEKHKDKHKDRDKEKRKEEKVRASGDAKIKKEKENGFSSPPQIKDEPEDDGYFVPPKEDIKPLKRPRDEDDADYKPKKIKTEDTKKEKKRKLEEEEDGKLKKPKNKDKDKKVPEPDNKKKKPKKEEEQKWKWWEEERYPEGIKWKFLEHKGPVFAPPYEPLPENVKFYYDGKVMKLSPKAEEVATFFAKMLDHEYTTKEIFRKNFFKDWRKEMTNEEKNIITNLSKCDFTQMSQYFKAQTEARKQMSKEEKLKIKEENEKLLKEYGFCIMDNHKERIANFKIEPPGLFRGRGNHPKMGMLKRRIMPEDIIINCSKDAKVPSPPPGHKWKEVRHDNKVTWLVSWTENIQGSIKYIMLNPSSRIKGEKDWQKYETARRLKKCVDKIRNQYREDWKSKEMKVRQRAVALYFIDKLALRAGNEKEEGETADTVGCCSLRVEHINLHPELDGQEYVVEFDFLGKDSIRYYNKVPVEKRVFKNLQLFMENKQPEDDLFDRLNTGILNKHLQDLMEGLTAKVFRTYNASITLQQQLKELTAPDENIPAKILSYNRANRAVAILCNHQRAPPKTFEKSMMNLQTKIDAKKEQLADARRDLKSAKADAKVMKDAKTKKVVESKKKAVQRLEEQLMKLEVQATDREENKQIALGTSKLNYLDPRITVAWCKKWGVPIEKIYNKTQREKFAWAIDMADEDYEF
Procedure, shortened: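 Graded compound concentrations preincubated with supercoiled pUC19, then 4 units human topoisomerase I, 37 °C for 45 min in relaxation buffer; stopped with 0.25% SDS and 250 μg/mL proteinase K, 30 min at 50 °C; 1% agarose gel without ethidium bromide, 2 h at 120 V in TBE, then stained with ethidium bromide.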

Nucleic Acid [6] = assay: Binding affinity to radiolabeled Pvu2 DNA after 15 mins by Dnase1 footprinting assay; type: nucleic-acid assay
Procedure, shortened: (§3)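 265 bp EcoRI/PvuII pBluescript fragment, 3′-end labeled with α-[32P]dATP by Klenow. Compounds at increasing concentrations pre-equilibrated with DNA 15 min at 37 °C, then DNase I (final 0.002 unit/mL) in 20 mM NaCl, 2 mM MgCl2, 2 mM MnCl2, pH 7.3, 4 min digestion; products resolved on denaturing 8% polyacrylamide/8 M urea gel, G-track for base positions.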

Nucleic Acid [7] = assay: Binding affinity to Poly (dAdT)2 DNA assessed as change in melting temperature at drug/base pair ratio of 0.01 by UV-visible spectrophotometric analysis; type: nucleic-acid assay; procedure, shortened: as §1
Nucleic Acid [8] = assay: Binding affinity to Poly (dAdT)2 DNA assessed as DNA intercalation at 20 uM by circular dichroism spectra analysis; type: nucleic-acid assay
Procedure, shortened: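 CD: compound titrated against poly(dAdT)2, or poly(dAdT)2 titrated with compound from 1 to 200 μM, in BPE buffer (pH 7.1); spectra from 480 to 230 nm in 10 mm quartz cell at 20 °C; peak position and intensity followed.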

[9] = target: T1, DNA topoisomerase 1 (Homo sapiens); assay: Inhibition of human topoisomerase 1-mediated DNA cleavage at 10 uM incubated for 45 mins followed by enzyme addition measured after 30 mins by agarose gel electrophoresis
Procedure, shortened: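 Topo I cleavage run like the relaxation assay (pUC19, 4 units human topoisomerase I, 37 °C, 45 min; SDS/proteinase K stop), but samples run on 1% agarose gel containing ethidium bromide; camptothecin 20 μM as poisoning control.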

[10] = target: DNA topoisomerase 2-alpha (Homo sapiens) (UniProt P11388); assay: Inhibition of human topoisomerase 2-mediated DNA cleavage at 50 uM incubated for 45 mins followed by enzyme addition measured after 30 mins by agarose gel electrophoresis
Procedure, shortened: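 Compounds (50 μM) incubated with 350 ng supercoiled pUC19 before topoisomerase II addition; gel quantified for percentage poisoning normalized to etoposide at the same concentration.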

HCT-116 [11] = assay: Induction of cell cycle arrest in human HCT116 cells assessed as accumulation at G1 phase at 1 to 5 uM by propidium iodide based flow cytometry; type: functional; conditions: TDE = time-dependent effect
Procedure, shortened: (§4)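 HCT116 cells (2 × 10^5 per well) treated after 24 h with 1 or 5 μM for 24 and 48 h; floating and attached cells pooled, fixed in 70% ethanol, stained with 50 μg/mL propidium iodide plus RNase A; 20 000 events by flow cytometry; phase percentages from DNA histograms; duplicate, repeated at least twice.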

HCT-116 [12] = assay: Induction of cell cycle arrest in human HCT116 cells assessed as accumulation at G2/M phase at 1 to 5 uM by propidium iodide based flow cytometry; type: functional; conditions: TDE = time-dependent effect; procedure, shortened: as §4
HCT-116 [13] = assay: Induction of cell cycle arrest in human HCT116 cells assessed as accumulation at G1 phase after 24 to 48 hrs by propidium iodide based flow cytometry; type: functional; procedure, shortened: as §4
HCT-116 [14] = assay: Induction of cell cycle arrest in human HCT116 cells assessed as accumulation at G2/M phase after 24 to 48 hrs by propidium iodide based flow cytometry; type: functional; procedure, shortened: as §4
Nucleic Acid [15] = assay: Binding affinity to calf thymus DNA assessed as change in melting temperature at drug/base pair ratio of 0.1 by UV-visible spectrophotometric analysis; type: nucleic-acid assay; conditions: Bos taurus; procedure, shortened: as §1
Nucleic Acid [16] = assay: Binding affinity to AT rich site of Pvu2 DNA by densitometric analysis; type: nucleic-acid assay; procedure, shortened: as §3
Nucleic Acid [17] = assay: Binding affinity to calf thymus DNA assessed as change in melting temperature at drug/base pair ratio of 0.25 by UV-visible spectrophotometric analysis; type: nucleic-acid assay; conditions: Bos taurus; procedure, shortened: as §1
Nucleic Acid [18] = assay: Binding affinity to calf thymus DNA assessed as change in melting temperature at drug/base pair ratio of 0.5 by UV-visible spectrophotometric analysis; type: nucleic-acid assay; conditions: Bos taurus; procedure, shortened: as §1
Nucleic Acid [19] = assay: Binding affinity to Poly (dAdT)2 DNA assessed as change in melting temperature at drug/base pair ratio of 0.025 by UV-visible spectrophotometric analysis; type: nucleic-acid assay; procedure, shortened: as §1
Nucleic Acid [20] = assay: Binding affinity to Poly (dAdT)2 DNA assessed as change in melting temperature at drug/base pair ratio of 0.05 by UV-visible spectrophotometric analysis; type: nucleic-acid assay; procedure, shortened: as §1
Nucleic Acid [21] = assay: Binding affinity to Poly (dAdT)2 DNA assessed as change in melting temperature at drug/base pair ratio of 0.1 by UV-visible spectrophotometric analysis; type: nucleic-acid assay; procedure, shortened: as §1
Nucleic Acid [22] = assay: Binding affinity to Poly (dAdT)2 DNA assessed as change in melting temperature at drug/base pair ratio of 0.25 by UV-visible spectrophotometric analysis; type: nucleic-acid assay; procedure, shortened: as §1
HCT-116 [23] = assay: Induction of cell cycle arrest in human HCT116 cells assessed as accumulation at G1 phase at 5 uM after 24 to 48 hrs by propidium iodide based flow cytometry; type: functional; procedure, shortened: as §4

Sequence of DNA topoisomerase 2-alpha (Homo sapiens) (P11388 whole entry): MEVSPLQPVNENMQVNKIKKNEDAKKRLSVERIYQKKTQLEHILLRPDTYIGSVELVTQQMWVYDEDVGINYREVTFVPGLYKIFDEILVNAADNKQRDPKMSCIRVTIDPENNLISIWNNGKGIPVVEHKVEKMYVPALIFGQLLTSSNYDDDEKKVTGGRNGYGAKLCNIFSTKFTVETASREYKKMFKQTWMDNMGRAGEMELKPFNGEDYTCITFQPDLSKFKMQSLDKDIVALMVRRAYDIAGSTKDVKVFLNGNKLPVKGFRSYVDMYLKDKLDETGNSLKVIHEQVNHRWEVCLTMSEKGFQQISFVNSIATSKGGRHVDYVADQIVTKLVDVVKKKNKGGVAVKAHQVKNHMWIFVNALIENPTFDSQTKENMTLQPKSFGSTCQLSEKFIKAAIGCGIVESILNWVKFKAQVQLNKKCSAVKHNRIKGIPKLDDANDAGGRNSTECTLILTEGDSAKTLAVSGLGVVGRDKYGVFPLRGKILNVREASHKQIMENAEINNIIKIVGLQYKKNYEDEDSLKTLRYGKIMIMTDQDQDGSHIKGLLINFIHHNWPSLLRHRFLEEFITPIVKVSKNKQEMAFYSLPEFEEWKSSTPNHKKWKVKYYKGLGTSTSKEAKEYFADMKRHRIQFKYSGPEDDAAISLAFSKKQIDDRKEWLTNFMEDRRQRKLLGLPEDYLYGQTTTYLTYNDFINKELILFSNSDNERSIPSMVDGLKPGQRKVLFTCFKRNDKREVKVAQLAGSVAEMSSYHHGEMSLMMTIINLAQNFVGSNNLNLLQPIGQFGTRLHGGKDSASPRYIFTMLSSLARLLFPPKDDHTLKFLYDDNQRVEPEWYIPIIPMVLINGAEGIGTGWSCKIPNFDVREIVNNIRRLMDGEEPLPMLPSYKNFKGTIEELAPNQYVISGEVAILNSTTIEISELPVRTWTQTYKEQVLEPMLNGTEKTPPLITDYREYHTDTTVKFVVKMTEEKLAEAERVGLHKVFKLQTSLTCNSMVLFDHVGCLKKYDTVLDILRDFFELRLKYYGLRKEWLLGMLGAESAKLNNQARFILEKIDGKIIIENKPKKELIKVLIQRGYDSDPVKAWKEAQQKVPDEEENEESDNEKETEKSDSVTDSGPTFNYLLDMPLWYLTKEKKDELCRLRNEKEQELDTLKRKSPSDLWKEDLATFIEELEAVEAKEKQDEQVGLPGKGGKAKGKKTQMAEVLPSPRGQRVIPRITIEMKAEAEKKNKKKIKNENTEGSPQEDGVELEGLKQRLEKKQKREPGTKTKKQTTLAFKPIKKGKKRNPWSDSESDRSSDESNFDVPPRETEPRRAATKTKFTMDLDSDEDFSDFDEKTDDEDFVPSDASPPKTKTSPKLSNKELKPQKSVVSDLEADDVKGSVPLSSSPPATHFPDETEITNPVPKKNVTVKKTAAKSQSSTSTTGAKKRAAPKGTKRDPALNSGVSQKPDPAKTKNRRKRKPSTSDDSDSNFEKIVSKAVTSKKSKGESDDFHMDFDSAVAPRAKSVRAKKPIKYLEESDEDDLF

Compound | IC50 (MOLT-4) | IC50 (HCT-116 [2]) | IC50 (SW-620) | IC50 (MCF7) | IC50 (NCI-H460) | Activity (Nucleic Acid [4]) | inhibition [5] | Activity (Nucleic Acid [6]) | inhibition [10] | Activity (HCT-116 [11]) | Activity (HCT-116 [12]) | Activity (HCT-116 [13]) | Activity (HCT-116 [14]) | Activity (Nucleic Acid [16]) | ΔTm (Nucleic Acid [17]) | ΔTm (Nucleic Acid [18]) | also measured
O=C(Nc1ccc(C2=NCCN2)cc1)c1sc2cc(C3=NCCN3)ccc2c1Cl | 1900 nM | 1700 nM | 1400 nM | 1500 nM | 2600 nM | Active | Active | Active | Active | tde | tde | Dose-dependent effect | Dose-dependent effect | Active | 23.9 °C | 28.4 °C | ΔTm (Nucleic Acid [1]): 2 °C; ΔTm (Nucleic Acid [3]): 1 °C; ΔTm (Nucleic Acid [7]): 1 °C; Activity (Nucleic Acid [8]): Active; inhibition [9]: Active; ΔTm (Nucleic Acid [15]): 7.9 °C; ΔTm (Nucleic Acid [19]): 2 °C; ΔTm (Nucleic Acid [20]): 5.9 °C; ΔTm (Nucleic Acid [21]): 18.6 °C; ΔTm (Nucleic Acid [22]): 27.4 °C
O=C(Nc1ccc(C2=NCCN2)cc1)c1sc2ccccc2c1Cl | 2100 nM | 1800 nM | 1200 nM | 1600 nM | 1000 nM | inactive | Active | Active | Active | tde | tde | Dose-dependent effect | Dose-dependent effect | inactive | 5 °C | 6.8 °C | Activity (HCT-116 [23]): Active
